The source made the active and inactive calls. The calls are words filed in the database; no cut-off is given here.
Tests used:
[1] = organism: Gallus gallus; experiment: Inhibition of vascular sprouts in chick embryo aorta assessed as vascular disruption at 10 uM after 30 mins by microscopy; type: functional, tissue-based
Outline: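 Aortic arches from day-14 chick embryos sliced, embedded in Matrigel with complete medium; endothelial sprouts formed over 24–48 h. Compound added at various concentrations and vascular channels imaged before and 30 min after addition.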

[2] = test system: HeLa; experiment: Antiproliferative activity against human HeLa cells after 72 hrs by MTT assay; type: functional, cell-based
[3] = test system: A549; experiment: Antiproliferative activity against human A549 cells after 72 hrs by MTT assay; type: functional, cell-based; conditions: A549, 72 h
[4] = test system: HL-60; experiment: Antiproliferative activity against human HL60 cells after 72 hrs by MTT assay; type: functional, cell-based; conditions: HL-60, 72 h
[5] = test system: Jurkat; experiment: Antiproliferative activity against human Jurkat cells after 72 hrs by MTT assay; type: functional, cell-based
Outline: (§1)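 Cells seeded at 8×10^3 per well (Jurkat, HL-60, K562 in RPMI-1640; MCF7, A549, HeLa in DMEM; all with 10% FBS, penicillin/streptomycin), incubated 18 h at 37 °C, 5% CO2, then exposed to compound at varying concentrations in complete medium for 72 h.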

[6] = test system: MCF7; experiment: Antiproliferative activity against human MCF7 cells after 72 hrs by MTT assay; type: functional, cell-based; conditions: MCF7, 72 h
[7] = Inhibition of bovine brain tubulin polymerization after 20 mins by turbidimetry; design: species or system Bos taurus
Outline: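 Bovine brain tubulin (10 µM) preincubated with varying compound concentrations in glutamate buffer at 30 °C, chilled to 0 °C, 0.4 mM GTP added, then warmed to 30 °C in spectrophotometer; assembly followed by turbidity at 350 nm.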

[8] = organism: Bos taurus; experiment: Ratio of IC50 for comberestastatin-A4 to IC50 for drug for inhibition of bovine brain tubulin polymerization after 20 mins by turbidimetry
[9] = organism: Bos taurus; experiment: Displacement of [3H]colchicine from bovine tubulin at 1 uM
Outline: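 [3H]Colchicine binding inhibition measured with reaction mixtures of 1 µM tubulin, 5 µM [3H]colchicine and 1 µM test compound.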

[10] = test system: HeLa; experiment: Cell cycle arrest in human HeLa cells assessed as increase in accumulation of cells at G2/M phase after 24 hrs by propidium iodide staining-based flow cytometry; type: functional
Outline: (§2)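 5×10^5 exponentially growing cells treated with compound (7–250 nM range for 24 h; 30 nM for 24 and 48 h), collected, fixed in ice-cold 70% ethanol, lysed with buffer containing RNase A and 0.1% Triton X-100, PI-stained, and DNA content analysed by flow cytometry; phase distribution from DNA histograms. Mean ± SEM of three independent experiments.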

[11] = test system: HeLa; experiment: Cell cycle arrest in human HeLa cells assessed as decrease in accumulation of cells at G1 phase at 7 to 250 nM after 24 hrs by propidium iodide staining-based flow cytometry; type: functional; outline: as §2
[12] = test system: HeLa; experiment: Cell cycle arrest in human HeLa cells assessed as decrease in accumulation of cells at S phase at 7 to 250 nM after 24 hrs by propidium iodide staining-based flow cytometry; type: functional; outline: as §2
[13] = test system: Jurkat; experiment: Cell cycle arrest in human Jurkat cells assessed as increase in accumulation of cells at G2/M phase at 7 to 250 nM after 24 hrs by propidium iodide staining-based flow cytometry; type: functional; outline: as §2
[14] = test system: Jurkat; experiment: Cell cycle arrest in human Jurkat cells by accumulation of cells at G2/M phase at 7 to 250 nM after by propidium iodide staining-based flow cytometry; type: functional; conditions: TDE = time-dependent effect; outline: as §2
[15] = test system: Jurkat; experiment: Cell cycle arrest in human Jurkat cells assessed as accumulation of cells at SubG1 phase at 7 to 250 nM after 24 hrs by propidium iodide staining-based flow cytometry; type: functional; outline: as §2
[16] = test system: Jurkat; experiment: Induction of apoptosis in human Jurkat cells assessed as increase in annexin-V positive cells after 24 to 72 hrs by annexin-V-FITC and propidium iodide staining based flow cytometry; type: functional, cell-based
[17] = test system: Jurkat; experiment: Induction of apoptosis in human Jurkat cells assessed as depolarization of mitochondrial membrane potential measured as annexin-V positive cells at 50 nM after 24 hrs by annexin-V-FITC and propidium iodide staining based flow cytometry (reference value: 3.0%); type: functional
[18] = test system: Jurkat; experiment: Induction of apoptosis in human Jurkat cells assessed as depolarization of mitochondrial membrane potential measured as annexin-V positive cells at 50 nM after 48 hrs by annexin-V-FITC and propidium iodide staining based flow cytometry (reference value: 3.0%); type: functional
[19] = test system: Jurkat; experiment: Induction of apoptosis in human Jurkat cells assessed as depolarization of mitochondrial membrane potential measured as annexin-V positive cells at 50 nM after 72 hrs by annexin-V-FITC and propidium iodide staining based flow cytometry (reference value: 3.0%); type: functional
[20] = test system: Jurkat; experiment: Induction of apoptosis in human Jurkat cells assessed as increase in ROS production at 50 nM by HE staining based flow cytometry; type: functional, cell-based; conditions: TDE = time-dependent effect
Outline: (§3)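 After 24, 48, 72 h with 50 nM compound, Jurkat cells resuspended in HBSS with 2.5 µM HE or 0.1 µM H2DCFDA, 30 min at 37 °C, washed, and read by flow cytometry (excitation 488 nm; emission 585 nm HE, 530 nm DCF). Mean ± SEM of three independent experiments.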

[21] = test system: Jurkat; experiment: Induction of apoptosis in human Jurkat cells assessed as increase in ROS production at 50 nM by H2DCFDA staining based flow cytometry; type: functional, cell-based; conditions: TDE = time-dependent effect; outline: as §3
[22] = test system: Jurkat; experiment: Induction of apoptosis in human Jurkat cells assessed as activation of caspase-3 at 50 nM by flow cytometry; type: functional, cell-based; conditions: TDE = time-dependent effect
Outline: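 Jurkat cells exposed to 50 nM compound for 24, 48 and 72 h, fixed in Cytofix buffer 20 min, washed in Perm/Wash, stained 30 min with FITC-conjugated anti-human active caspase-3 fragment antibody; percentage of positive cells by flow cytometry, mean ± SEM of three experiments.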

[23] = test system: Jurkat; experiment: Induction of apoptosis in human Jurkat cells assessed as increase in PARP cleavage at 50 nM after 24 hrs by immunoblot method; type: functional, cell-based
Outline: (§4)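 Jurkat cells given 50 nM compound for varying times, washed in cold PBS, lysed on ice 30 min, cleared at 15000g, 4 °C; 20 µg protein run on 7.5–15% SDS-PAGE, blotted to PVDF, probed 2 h at room temperature with rabbit anti-PARP or anti-Bcl-2 (1:1000), peroxidase secondary, ECL detection; β-actin reprobe as loading control.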

[24] = test system: Jurkat; experiment: Induction of apoptosis in human Jurkat cells assessed as decrease in Bcl2 expression at 50 nM after 24 to 72 hrs by immunoblot method; type: functional, cell-based; outline: as §4
[25] = test system: HUVEC; experiment: Induction of apoptosis in HUVEC expressing GFP assessed as formation of membrane blebs at 0.5 uM to 10 uM after 30 mins by confocal microscopy; conditions: Homo sapiens
[26] = test system: HUVEC; experiment: Induction of apoptosis in HUVEC expressing GFP assessed as decrease in GFP-positive cell area at 0.5 uM to 10 uM after 30 mins by confocal microscopy; design: scale not given: the % may be the effect or the level left
[27] = test system: HeLa; experiment: Cell cycle arrest in human HeLa cells by accumulation of cells at G2/M phase at 30 nM after 48 hrs by propidium iodide staining-based flow cytometry (reference value: 12%)
[28] = test system: K562; experiment: Antiproliferative activity against human K562 cells after 72 hrs by MTT assay; type: functional, cell-based; conditions: K562, 72 h; outline: as §1

| SMILES | IC50 [2] [nM] | IC50 [3] [nM] | IC50 [4] [nM] | IC50 [5] [nM] | IC50 [6] [nM] | IC50 [7] [nM] | Activity [9] [%] | Activity [10] | Activity [11] | Activity [12] | Activity [13] | Activity [14] | Activity [15] | Activity [16] | Activity [17] | Activity [18] | Activity [19] | Activity [20] | Activity [21] | Activity [22] | other results |
| --- | --- | --- | --- | --- | --- | --- | --- | --- | --- | --- | --- | --- | --- | --- | --- | --- | --- | --- | --- | --- | --- |
| CCOc1ccc(-c2ncnn2-c2cc(OC)c(OC)c(OC)c2)cc1 | 15 | 100 | 20 | 5 | 50 | 760 | 86 | Dose-dependent effect | Active | Active | Active | tde | Active | Active | 14.4% | 28.4% | 44.5% | tde | tde | tde | Activity [1]: Active; Ratio IC50 [8]: 2; Activity [23]: Active; Activity [24]: Active; Activity [25]: Active; Activity [26]: 30%; Activity [27]: 70% |
| CCOc1ccc(-c2ncnn2-c2cc(OC)c(OC)c(OC)c2)cc1Cl | 6 | 10 | 3 | 3 | 17 | 1500 | 75 | Dose-dependent effect | Active | Active | Active | tde | Active | Active | Active | Active | Active | tde | tde | tde | IC50 [28]: 20 nM; Activity [23]: Active; Activity [24]: Active; Activity [27]: 70% |
